ChEMBL document CHEMBL4145605, “Evodialones A and B: Polyprenylated Acylcyclopentanone Racemates with a 3-Ethyl-1,1-diisopentyl-4-methylcyclopentane Skeleton from Evodia lepta” (2018)
In brackets after ≈: the same amount, converted by molar mass.

Legend:
Format in all cases: functional
[1] = tested on: Staphylococcus aureus; assay: Antibacterial activity against Staphylococcus aureus ATCC 25923 measured after 16 hrs by turbidimetric method; settings: ATCC 25923, 16 h
Summary of the method: (§1)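 In vitro panel of four Gram-positive bacteria, three Gram-negative bacteria and six fungal strains. Activity is reported as MIC in μM. Culture and assay protocols follow an earlier method, with details in the Supporting Information.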

[2] = tested on: Staphylococcus epidermidis; assay: Antibacterial activity against Staphylococcus epidermidis ATCC 12228 measured after 16 hrs by turbidimetric method; settings: ATCC 12228, 16 h; summary of the method: as §1
[3] = tested on: Bacillus subtilis; assay: Antibacterial activity against Bacillus subtilis ATCC 21332 measured after 16 hrs by turbidimetric method; settings: ATCC 21332, 16 h; summary of the method: as §1
[4] = tested on: Enterococcus faecalis; assay: Antibacterial activity against Enterococcus faecalis ATCC 29212 measured after 16 hrs by turbidimetric method; settings: ATCC 29212, 16 h; summary of the method: as §1
[5] = tested on: Escherichia coli; assay: Antibacterial activity against Escherichia coli ATCC 25922 measured after 16 hrs by turbidimetric method; settings: ATCC 25922, 16 h; summary of the method: as §1
[6] = tested on: Klebsiella pneumoniae; assay: Antibacterial activity against Klebsiella pneumoniae ATCC 700603 measured after 16 hrs by turbidimetric method; settings: Klebsiella pneumoniae, 700603, 16 h; summary of the method: as §1
[7] = tested on: Enterobacter cloacae; assay: Antibacterial activity against Enterobacter cloacae ATCC 700323 measured after 16 hrs by turbidimetric method; settings: ATCC 700323, 16 h; summary of the method: as §1
[8] = tested on: Candida parapsilosis; assay: Antifungal activity against Candida parapsilosis ATCC 22019 measured after 48 hrs by turbidimetric method; settings: Lodderomyces parapsilosis, ATCC 22019, 48 h; summary of the method: as §1
[9] = tested on: Nakaseomyces glabratus; assay: Antifungal activity against Candida glabrata ATCC 2001 measured after 48 hrs by turbidimetric method; settings: CBS 138, 48 h; summary of the method: as §1
[10] = tested on: Meyerozyma guilliermondii; assay: Antifungal activity against Candida guilliermondii ATCC 6260 measured after 48 hrs by turbidimetric method; settings: ATCC 6260, 48 h; summary of the method: as §1
[11] = tested on: Clavispora lusitaniae; assay: Antifungal activity against Candida lusitaniae ATCC 34449 measured after 48 hrs by turbidimetric method; settings: ATCC 34449, 48 h; summary of the method: as §1
[12] = tested on: Pichia kudriavzevii; assay: Antifungal activity against Candida krusei ATCC 6258 measured after 48 hrs by turbidimetric method; settings: ATCC 6258, 48 h; summary of the method: as §1
[13] = tested on: Candida albicans; assay: Antifungal activity against Candida albicans ATCC 60193 measured after 48 hrs by turbidimetric method; settings: ATCC 60193, 48 h; summary of the method: as §1

COC(=O)[C@@]1(O)C(=O)[C@@]2(CC=C(C)C)C[C@H](O)C(C)(C)OC2=C1C(C)=O
MIC [1]: > 200 µM
MIC [2]: > 200 µM
MIC [3]: > 200 µM
MIC [4]: > 200 µM
MIC [5]: > 200 µM
MIC [6]: > 200 µM
MIC [7]: > 200 µM
MIC [8]: 17.1 µM (≈ 6.27 µg/mL)
MIC [9]: 34.2 µM (≈ 12.5 µg/mL)
MIC [10]: 34.2 µM (≈ 12.5 µg/mL)
MIC [11]: 68.3 µM (≈ 25 µg/mL)
MIC [12]: 137 µM (≈ 50.1 µg/mL)
MIC [13]: 137 µM (≈ 50.1 µg/mL)

COC(=O)[C@@]1(O)C(=O)[C@@]2(CC=C(C)C)C[C@@H](O)C(C)(C)OC2=C1C(C)=O
MIC [1]: > 200 µM
MIC [2]: > 200 µM
MIC [3]: > 200 µM
MIC [4]: > 200 µM
MIC [5]: > 200 µM
MIC [6]: > 200 µM
MIC [7]: > 200 µM
MIC [8]: > 200 µM
MIC [9]: > 200 µM
MIC [10]: > 200 µM
MIC [11]: > 200 µM
MIC [12]: > 200 µM
MIC [13]: > 200 µM

COC(=O)[C@]1(O)C(=O)[C@]2(CC=C(C)C)C[C@@H](O)C(C)(C)OC2=C1C(C)=O
MIC [1]: > 200 µM
MIC [2]: > 200 µM
MIC [3]: > 200 µM
MIC [4]: > 200 µM
MIC [5]: > 200 µM
MIC [6]: > 200 µM
MIC [7]: > 200 µM
MIC [8]: 17.1 µM (≈ 6.27 µg/mL)
MIC [9]: 34.2 µM (≈ 12.5 µg/mL)
MIC [10]: 68.3 µM (≈ 25 µg/mL)
MIC [11]: 68.3 µM (≈ 25 µg/mL)
MIC [12]: 137 µM (≈ 50.1 µg/mL)
MIC [13]: 137 µM (≈ 50.1 µg/mL)

C[C@@H]1[C@H](O)[C@@H](C)/C=C/C=C/C=C/C=C/C=C/C=C/C=C/[C@H](O[C@@H]2O[C@H](C)[C@@H](O)[C@H](N)[C@@H]2O)C[C@@H]2O[C@](O)(C[C@@H](O)C[C@@H](O)[C@H](O)CC[C@@H](O)C[C@@H](O)CC(=O)O[C@H]1C)C[C@H](O)[C@H]2C(=O)O [AMPHOTERICIN B]
MIC [8]: < 0.5 µM
MIC [9]: < 0.5 µM
MIC [10]: < 0.5 µM
MIC [11]: 8.7 µM (≈ 8.04 µg/mL)
MIC [12]: < 0.5 µM
MIC [13]: < 0.5 µM
